Columns and labels:
Assay type in all cases: functional
[1] = Growth inhibition of human SNB19 cells assessed as cell growth at 10 uM incubated for 48 hrs by sulforhodamine B assay; conditions: SNB-19, 48 h, read-out: Activity
[2] = Growth inhibition of human UO31 cells assessed as cell growth at 10 uM incubated for 48 hrs by sulforhodamine B assay; conditions: UO-31, 48 h, read-out: Activity
NCI-H23 = assay: Growth inhibition of human NCI-H23 cells assessed as cell growth at 10^-6 M incubated for 48 hrs by sulforhodamine B assay; conditions: NCI-H23, 48 h, read-out: Activity
[3] = Growth inhibition of human HCT15 cells incubated for 48 hrs by sulforhodamine B assay; conditions: HCT-15, 48 h
Procedure, shortened: (§1)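 Cells seeded at 5,000–40,000/well according to doubling time and preincubated 24 h at 37 °C, 5% CO2. Time-zero plates were TCA-fixed. DMSO concentrate was diluted in medium with 50 µg/ml gentamicin to give five concentrations (10-fold or ½ log steps), then exposed 48 h. Cells were TCA-fixed, stained with 0.4% SRB and read at 515 nm. Percent growth was taken against time-zero and control; GI50, TGI and LC50 derived.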

[4] = Growth inhibition of human HCT116 cells incubated for 48 hrs by sulforhodamine B assay; conditions: HCT-116, 48 h; procedure, shortened: as §1
[5] = Growth inhibition of human DU145 cells assessed as cell growth at 10 uM incubated for 48 hrs by sulforhodamine B assay; conditions: DU-145, 48 h, read-out: Activity
Procedure, shortened: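 Primary screen at one dose (10 µM) across 60 human cancer cell lines. Readout was growth percent relative to untreated control and time-zero.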

M14 = assay: Growth inhibition of human M14 cells assessed as cell growth at 10 uM incubated for 48 hrs by sulforhodamine B assay; conditions: M14, 48 h, read-out: Activity
[6] = Growth inhibition of human BT549 cells assessed as cell growth at 10^-8 M incubated for 48 hrs by sulforhodamine B assay; conditions: BT-549, 48 h, read-out: Activity
Procedure, shortened: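 Five-dose assay: five concentrations from 10-fold or ½-log serial dilutions. Cells are plated at 5,000–40,000 per well according to doubling time, grown 24 h, then exposed 48 h at 37 °C, 5% CO₂. Fixed with cold 50% TCA (final addition) for 60 min at 4 °C and stained with 0.4% SRB in 1% acetic acid. Bound dye is solubilized in 10 mM Tris base and read at 515 nm. GI₅₀ is where [(Ti−Tz)/(C−Tz)]×100 = 50, with a time-zero plate as Tz.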

[7] = Growth inhibition of human SNB75 cells assessed as cell growth at 10^-7 M incubated for 48 hrs by sulforhodamine B assay; conditions: SNB-75, 48 h, read-out: Activity
[8] = Growth inhibition of human SKOV3 cells assessed as cell growth at 10^-4 M incubated for 48 hrs by sulforhodamine B assay; conditions: SK-OV-3, 48 h, read-out: Activity
T47D = assay: Growth inhibition of human T47D cells assessed as cell growth at 10^-5 M incubated for 48 hrs by sulforhodamine B assay; conditions: read-out: Activity
[9] = Growth inhibition of human HL-60(TB) cells assessed as cell growth at 10^-4 M incubated for 48 hrs by sulforhodamine B assay; conditions: HL-60, 48 h, read-out: Activity
Procedure, shortened: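 Cells plated at 5,000–40,000/well according to doubling time and preincubated 24 h at 37 °C, 5% CO₂, with time-zero plates TCA-fixed. Drugs were kept as DMSO concentrates at 400× the top concentration and diluted in medium with 50 µg/ml gentamicin. Five 10-fold or ½-log dilutions were run for 48 h, followed by SRB staining and A515. Percent growth = (Ti−Tz)/(C−Tz)×100, or (Ti−Tz)/Tz×100 when Ti<Tz.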

[10] = Growth inhibition of human SW620 cells assessed as cell growth at 10^-7 M incubated for 48 hrs by sulforhodamine B assay; conditions: SW-620, 48 h, read-out: Activity
K562 = assay: Growth inhibition of human K562 cells assessed as cell growth at 10^-6 M incubated for 48 hrs by sulforhodamine B assay; conditions: K562, 48 h, read-out: Activity
[11] = Growth inhibition of human DU145 cells incubated for 48 hrs by sulforhodamine B assay; conditions: DU-145, 48 h; for CC50: read-out: pLC50 (the source's name) (converted); procedure, shortened: as §1
[12] = Growth inhibition of human COLO205 cells assessed as cell growth at 10^-8 M incubated for 48 hrs by sulforhodamine B assay; conditions: COLO 205, 48 h, read-out: Activity; procedure, shortened: as §1
SK-MEL-5 = assay: Growth inhibition of human SK-MEL-5 cells assessed as cell growth at 10^-8 M incubated for 48 hrs by sulforhodamine B assay; conditions: SK-MEL-5, 48 h, read-out: Activity
MDA-MB-435 [13] = assay: Growth inhibition of human MDA-MB-435 cells incubated for 48 hrs by sulforhodamine B assay; conditions: MDA-MB-435, 48 h
Procedure, shortened: (§2)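 Cells were plated at 5,000–40,000 per well according to doubling time and preincubated 24 h at 37 °C in 5% CO2; time-zero plates were then TCA-fixed. Five concentrations (10-fold or ½-log dilutions, DMSO stock) were incubated 48 h. Cells were TCA-fixed, stained with 0.4% SRB and read at 515 nm. GI50 was taken where [(Ti−Tz)/(C−Tz)]×100 = 50.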

[14] = Growth inhibition of human IGROV1 cells assessed as cell growth at 10 uM incubated for 48 hrs by sulforhodamine B assay; conditions: IGROV-1, 48 h, read-out: Activity
[15] = Growth inhibition of human SNB75 cells assessed as cell growth at 10^-8 M incubated for 48 hrs by sulforhodamine B assay; conditions: SNB-75, 48 h, read-out: Activity
MDA-MB-435 [16] = assay: Growth inhibition of human MDA-MB-435 cells assessed as cell growth at 10^-5 M incubated for 48 hrs by sulforhodamine B assay; conditions: MDA-MB-435, 48 h, read-out: Activity
MDA-MB-468 = assay: Growth inhibition of human MDA-MB-468 cells incubated for 48 hrs by sulforhodamine B assay; conditions: MDA-MB-468, 48 h; procedure, shortened: as §2
MCF7 = assay: Growth inhibition of human MCF7 cells assessed as cell growth at 10^-5 M incubated for 48 hrs by sulforhodamine B assay; conditions: MCF7, 48 h, read-out: Activity
[17] = read-out: LC50 (the source's name)
[18] = read-out: pLC50 (the source's name) (converted)

## c1ccc(-c2nc(Nc3ccc(-c4nc5ccccc5[nH]4)cc3)nc(N3CCOCC3)n2)cc1
[1]
  growth at 10 µM: -18.6%
[2]
  growth at 10 µM: -60.6%
NCI-H23
  growth at 1 µM: 93%
[3]; read-out: GI50
  GI50: 343 nM
[3]; read-out: TGI
  TGI: 1540 nM
[3]; read-out: pGI50 (converted)
  GI50: 347 nM
[3]; read-out: pTGI (converted)
  TGI: 1550 nM
[4]; read-out: GI50
  GI50: 394 nM
[4]; [17]
  CC50: 7180 nM
[4]; read-out: TGI
  TGI: 1620 nM
[4]; read-out: pGI50 (converted)
  GI50: 398 nM
[4]; [18]
  CC50: 7240 nM
[4]; read-out: pTGI (converted)
  TGI: 1620 nM
[5]
  growth at 10 µM: -27.8%
M14
  growth at 10 µM: -80.7%
[6]
  growth at 0.01 µM: 99%
[7]
  growth at 0.1 µM: 96%
[8]
  growth at 100 µM: -100%
T47D
  growth at 10 µM: -56%
[9]
  growth at 100 µM: -56%
[10]
  growth at 0.1 µM: 92%
K562
  growth at 1 µM: -2%
[11]
  LC50 (50% net cell kill): 5120 nM
  CC50: 5130 nM
[11]; read-out: GI50
  GI50: 1210 nM
[11]; read-out: TGI
  TGI: 2490 nM
[11]; read-out: pGI50 (converted)
  GI50: 1200 nM
[11]; read-out: pTGI (converted)
  TGI: 2510 nM
[12]
  growth at 0.01 µM: 100%
SK-MEL-5
  growth at 0.01 µM: 101%
MDA-MB-435 [13]; read-out: GI50
  GI50: 1760 nM
MDA-MB-435 [13]; [17]
  CC50: 6110 nM
MDA-MB-435 [13]; read-out: TGI
  TGI: 3280 nM
MDA-MB-435 [13]; read-out: pGI50 (converted)
  GI50: 1780 nM
MDA-MB-435 [13]; [18]
  CC50: 6170 nM
MDA-MB-435 [13]; read-out: pTGI (converted)
  TGI: 3310 nM
[14]
  growth at 10 µM: -38.1%
[15]
  growth at 0.01 µM: 79%
MDA-MB-435 [16]
  growth at 10 µM: -90%
MDA-MB-468; read-out: GI50
  GI50: 2130 nM
MDA-MB-468; [17]
  CC50: 9030 nM
MDA-MB-468; read-out: TGI
  TGI: 4390 nM
MDA-MB-468; read-out: pGI50 (converted)
  GI50: 2140 nM
MDA-MB-468; [18]
  CC50: 9120 nM
MDA-MB-468; read-out: pTGI (converted)
  TGI: 4370 nM
MCF7
  growth at 10 µM: -57%

## Clc1ccc(-c2nc(Nc3ccc(-c4nc5ccccc5[nH]4)cc3)nc(N3CCOCC3)n2)cc1
[1]
  growth at 10 µM: -81.2%
[2]
  growth at 10 µM: -87.6%
NCI-H23
  growth at 1 µM: 85%
[3]; read-out: GI50
  GI50: 188 nM
[3]; read-out: TGI
  TGI: 412 nM
[3]; read-out: pGI50 (converted)
  GI50: 191 nM
[3]; read-out: pTGI (converted)
  TGI: 407 nM
[4]; read-out: GI50
  GI50: 177 nM
[4]; read-out: TGI
  TGI: 346 nM
[4]; read-out: pGI50 (converted)
  GI50: 178 nM
[4]; read-out: pTGI (converted)
  TGI: 347 nM
[5]
  growth at 10 µM: -94%
M14
  growth at 10 µM: -82.6%
[6]
  growth at 0.01 µM: 96%
[7]
  growth at 0.1 µM: 79%
[8]
  growth at 100 µM: -50%
T47D
  growth at 10 µM: -62%
[9]
  growth at 100 µM: -45%
[10]
  growth at 0.1 µM: 95%
K562
  growth at 1 µM: -63%
[11]
  LC50 (50% net cell kill): 4330 nM
  CC50: 4370 nM
[11]; read-out: GI50
  GI50: 452 nM
[11]; read-out: TGI
  TGI: 1640 nM
[11]; read-out: pGI50 (converted)
  GI50: 447 nM
[11]; read-out: pTGI (converted)
  TGI: 1660 nM
[12]
  growth at 0.01 µM: 95%
SK-MEL-5
  growth at 0.01 µM: 100%
MDA-MB-435 [13]; read-out: GI50
  GI50: 596 nM
MDA-MB-435 [13]; read-out: TGI
  TGI: 1860 nM
MDA-MB-435 [13]; read-out: pGI50 (converted)
  GI50: 603 nM
MDA-MB-435 [13]; read-out: pTGI (converted)
  TGI: 1860 nM
[14]
  growth at 10 µM: -71.2%
[15]
  growth at 0.01 µM: 83%
MDA-MB-435 [16]
  growth at 10 µM: -98%
MDA-MB-468; read-out: GI50
  GI50: 516 nM
MDA-MB-468; read-out: TGI
  TGI: 1820 nM
MDA-MB-468; read-out: pGI50 (converted)
  GI50: 513 nM
MDA-MB-468; read-out: pTGI (converted)
  TGI: 1820 nM
MCF7
  growth at 10 µM: -66%

Source: ChEMBL document CHEMBL3808334, “Synthesis and in vitro evaluation of novel triazine analogues as anticancer agents and their interaction studies with bovine serum albumin” (Eur J Med Chem, 2016)
